Assay results taken from ChEMBL document CHEMBL1154726, “Exploring the effect of 2,3,4-trimethoxy-phenyl moiety as a component of indolephenstatins” (Eur J Med Chem, 2010).

Columns and labels:
HT-29 = assay: Cytotoxicity against human HT-29 cells after 72 hrs by XTT assay; format: functional, cell-based; conditions: HT-29, 72 h
HL-60 = assay: Cytotoxicity against human HL60 cells after 72 hrs by XTT assay; format: functional, cell-based; conditions: HL-60, 72 h
Method in brief: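 XTT proliferation assay. Adherent cells were seeded and left 24 h at 37 °C in humidified 5% CO2/95% air to attach. HL-60 cells were seeded at 3 × 10³ cells/well. Cells were exposed to a range of compound concentrations for 72 h under the same atmosphere, then incubated a further 4 h. Formazan was read at 490 nm against a 655 nm reference. IC50 is the concentration giving 50% inhibition of proliferation.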

A549 = assay: Cytotoxicity against human A549 cells after 72 hrs by XTT assay; format: functional, cell-based; conditions: A549, 72 h
Bos taurus [1] = species on record: Bos taurus; assay: Inhibition of calf brain tubulin polymerization at 20 uM after 20 mins
Method in brief: (§1)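 Single-concentration screen of tubulin assembly using calf brain MTP at 1.0 mg/mL in 0.1 M MES, 1 mM EGTA, 1 mM MgCl2, 1 mM β-ME, 1.5 mM GTP, pH 6.7, 4% DMSO, with a no-ligand control. Samples were preincubated 30 min at 20 °C and 10 min on ice, then warmed from 4 °C to 37 °C.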

[2] = Inhibition of calf brain tubulin polymerization after 20 mins; set-up: species or system Bos taurus
Method in brief: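 Microtubule protein was purified from calf brain by two cycles of temperature-dependent assembly/disassembly. Assay mix: 1.0 mg/mL MTP in 0.1 M MES, 1 mM EGTA, 1 mM MgCl2, 1 mM β-ME, 1.5 mM GTP, pH 6.7, 4% DMSO, with a no-ligand control. Samples were preincubated 30 min at 20 °C, chilled 10 min on ice, then assembled by a shift from 4 °C to 37 °C and followed by turbidity. IC50 at 20 min came from exponential fits of TPI% versus concentration, with ≥2 independent experiments on different MTP preparations.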

HeLa = assay: Cytotoxicity against human HeLa cells after 72 hrs by XTT assay; format: functional, cell-based
Bos taurus [3] = species on record: Bos taurus; assay: Inhibition of calf brain tubulin polymerization at 30 uM after 20 mins
Method in brief: as §1, with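 “°C. Percent inhibition of the turbidity increase was taken after 20 min.” for “°C.”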

Bos taurus [4] = species on record: Bos taurus; assay: Inhibition of calf brain tubulin polymerization at 40 uM after 20 mins
Method in brief: as §1, with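 “°C. Percent inhibition of the turbidity increase was taken after 20 min.” for “°C.”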

Row | Structure (SMILES) | inhibition (Bos taurus [1]) [%] | IC50 [2] [nM] | inhibition (Bos taurus [3]) [%] | inhibition (Bos taurus [4]) [%] | IC50 (HT-29) [nM] | IC50 (HL-60) [nM] | IC50 (A549) [nM] | IC50 (HeLa) [nM]
1 | CCn1ccc2cc(/C(=N/N)c3ccc(OC)c(OC)c3OC)ccc21 | 12 | – | – | – | > 10000 | 2000 | > 10000 | –
2 | COc1ccc(C(=O)c2ccc3c(ccn3C)c2)c(OC)c1OC | 98 | 400 | – | – | 21 | – | 510 | 17
3 | COc1ccc(/C=C\c2cc(OC)c(OC)c(OC)c2)cc1O [COMBRETASTATIN A4] | – | 3000 | – | – | – | – | – | –
4 | COc1ccc(C(O)c2ccc3c(ccn3C)c2)c(OC)c1OC (configuration not stated) | 9 | – | – | – | – | – | > 10000 | 2400
5 | CCn1ccc2cc(/C(=N/O)c3ccc(OC)c(OC)c3OC)ccc21 | – | 43100 | 52 | – | 2000 | 2000 | > 10000 | 2000
6 | CCn1ccc2cc(C(O)c3ccc(OC)c(OC)c3OC)ccc21 (configuration not stated) | -0 | – | – | – | > 10000 | > 10000 | > 10000 | < 1000
7 | CCn1ccc2cc(/C(=N\NC)c3ccc(OC)c(OC)c3OC)ccc21 | – | – | 17 | – | 1200 | – | 1900 | 290
8 | COc1ccc(C(=O)c2ccc(OC)c(OC)c2OC)cc1O | 19 | – | – | – | – | – | – | –
9 | CCn1ccc2cc(/C(=N/OC(C)=O)c3ccc(OC)c(OC)c3OC)ccc21 | 29 | – | – | – | – | – | – | –
10 | COc1ccc(C(=O)c2cc(OC)c(OC)c(OC)c2)cc1O [PHENSTATIN] | 97 | 2500 | – | – | – | 30 | – | –
11 | CCn1ccc2cc(C(=O)c3ccc(OC)c(OC)c3OC)ccc21 | 47 | 5600 | – | – | 2000 | 5000 | > 10000 | 420
12 | COc1cc(C(=O)c2ccc3c(ccn3C)c2)cc(OC)c1OC | – | 6900 | – | 98 | – | – | – | –

Further lines, with some results ahead:

Row | inhibition (Bos taurus [1]) [%] | IC50 [2] [nM] | inhibition (Bos taurus [3]) [%] | inhibition (Bos taurus [4]) [%] | Structure (SMILES) | IC50 (HT-29) [nM] | IC50 (HL-60) [nM] | IC50 (A549) [nM] | IC50 (HeLa) [nM]
13 | 25 | – | – | – | COc1ccc(/C(=N\N)c2ccc3c(ccn3C)c2)c(OC)c1OC | 2000 | 2000 | > 10000 | 2000
14 | -0 | – | – | – | CN/N=C(/c1ccc2c(ccn2C)c1)c1ccc(OC)c(OC)c1OC | 2000 | 1000 | > 10000 | 1000
15 | 22 | – | – | – | COc1ccc(/C(=N\NC(C)=O)c2ccc3c(ccn3C)c2)c(OC)c1OC | 2000 | 2000 | > 10000 | 1000
16 | 5 | – | – | – | CCn1ccc2cc(/C(=N/NC(C)=O)c3ccc(OC)c(OC)c3OC)ccc21 | – | – | – | –
17 | – | 9000 | 82 | – | COc1ccc(/C(=N\O)c2ccc3c(ccn3C)c2)c(OC)c1OC | 270 | – | 1000 | 76
18 | – | – | 20 | – | COc1ccc(/C(=N\OC(C)=O)c2ccc3c(ccn3C)c2)c(OC)c1OC | 1500 | 580 | > 10000 | 1000
